For 33 compounds, IC50 and EC50 results are on record in ChEMBL document CHEMBL1141116, “Synthesis and structure-activity relationship of the first nonpeptidergic inverse agonists for the human cytomegalovirus encoded chemokine receptor US28” (J Med Chem, 2005).

SMILES strings stand for the structures.

Assay [1] concerns the target T1, G-protein coupled receptor homolog US28 (Human cytomegalovirus (strain AD169) (HHV-5) (Human herpesvirus 5), UniProt P69332).
T1 sequence (P69332 whole entry): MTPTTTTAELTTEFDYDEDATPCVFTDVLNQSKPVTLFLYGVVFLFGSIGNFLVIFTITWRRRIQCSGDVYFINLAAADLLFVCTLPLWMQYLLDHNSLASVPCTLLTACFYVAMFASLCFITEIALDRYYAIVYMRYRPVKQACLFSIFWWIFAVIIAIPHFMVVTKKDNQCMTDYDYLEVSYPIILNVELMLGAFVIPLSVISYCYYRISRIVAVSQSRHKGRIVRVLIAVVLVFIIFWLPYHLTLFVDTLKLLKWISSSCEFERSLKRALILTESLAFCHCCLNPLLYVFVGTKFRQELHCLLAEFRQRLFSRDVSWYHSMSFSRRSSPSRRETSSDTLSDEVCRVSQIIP
Kind of assay: Inhibitory concentration against chemokine receptor US28 expressed in COS-7 cells using [125I]-CCL5. Format: cell-based, Human betaherpesvirus 5. In a few lines:
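Whole US28-transfected COS-7 cells, 48 h post-transfection, incubated 3 h at 4 °C with 0.3 nM [125I]CCL5 in 50 mM Hepes pH 7.4, 1 mM CaCl2, 5 mM MgCl2, 0.5% BSA ± varying compound concentrations. Four washes at 4 °C with buffer plus 0.5 M NaCl; nonspecific binding with 0.1 μM unlabeled CCL5. IC50 as mean, interval from ≥3 experiments unless noted.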

Assay [2] concerns the target T1, G-protein coupled receptor homolog US28. The experiment in a line: Effective concentration against US28-mediated inositol phosphate production in COS-7 cells. Format: functional, cell-based. In a few lines:
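COS-7 cells transiently transfected (DEAE-dextran, 2 μg DNA per million cells, pcDEF3-US28); 24 h post-transfection labeled overnight with 2 μCi/ml myo-[2-3H]inositol in inositol-free medium. After 10 min wash, 2 h incubation in DMEM with 25 mM HEPES pH 7.4 and 20 mM LiCl ± varying compound concentrations; stopped with cold 10 mM formic acid, [3H]inositol phosphates isolated by anion exchange, scintillation counted. EC50 as mean, interval from ≥3 experiments.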

Regarding `OC1(c2ccc(Cl)cc2)CCN(CCCC(c2ccc(Cl)cc2)c2ccc(-c3ccccc3)cc2)CC1` (configuration not stated), in assay [1], the half-maximal inhibitory concentration (IC50) is above 100 µM. In assay [2], this compound came in with an EC50 above 100 µM. `N#CC(CCCN1CC=C(c2ccc(Cl)cc2)CC1)(c1ccccc1)c1ccccc1` displayed an IC50 in assay [1] above 100 µM. Also, the EC50 in assay [2] is above 100 µM. `COc1ccc(C2(O)CCN(CCCC(C#N)(c3ccccc3)c3ccccc3)CC2)cc1` registered an IC50 in assay [1] of 72.4 µM. Also, the EC50 in assay [2] was determined as 28.8 µM. Compound `N#CC(CCCN1CCC(C(N)=O)CC1)(c1ccccc1)c1ccccc1` returned an IC50 in assay [1] above 100 µM. The EC50 in assay [2] is above 100 µM.

Take `C[N+]1(CCCC(C#N)(c2ccccc2)c2ccccc2)CCC(O)(c2ccc(Cl)cc2)CC1` (configuration not stated): the IC50 in assay [1] was above 100 µM. Besides, the concentration for a half-maximal effect (EC50) in assay [2] is above 100 µM.

Take `N#CC(CCCN1CCC(O)(c2ccc(Cl)c(C(F)(F)F)c2)CC1)(c1ccccc1)c1ccccc1`: in assay [1], the 50% inhibitory concentration (IC50) is 45.7 µM. Compound `OC(CCCN1CCC(O)(c2ccc(Cl)cc2)CC1)c1ccccc1` (configuration not stated) came in with an IC50 in assay [1] above 100 µM. Besides, the 50% effective concentration (EC50) in assay [2] is above 100 µM. Take `CCCCC1(O)CCN(CCCC(C#N)(c2ccccc2)c2ccccc2)CC1`: the IC50 in assay [1] is above 100 µM. Also, the EC50 in assay [2] is above 100 µM. `CCOC(=O)C1CCN(CCCC(C#N)(c2ccccc2)c2ccccc2)CC1` registered an IC50 in assay [1] of 34.7 µM. Further, the EC50 in assay [2] was above 100 µM. In assay [1], `OC1(c2ccc(Cl)cc2)CCN(CCCC(c2ccc(Cl)cc2)c2ccc(Cl)cc2)CC1` displayed an IC50 of 17.4 µM.

Take `N#CC(CCCN1CCC(O)(c2ccc(Cl)c(Cl)c2)CC1)(c1ccccc1)c1ccccc1`: in assay [1], it took 38 µM to reach half-maximal inhibition (IC50). On the same count and under the same terms, under `Cc1ccc(C2(O)CCN(CCCC(C#N)(c3ccccc3)c3ccccc3)CC2)cc1` stands 60.3 µM.

In turn, `Cc1ccccc1C(CCCN1CCC(O)(c2ccc(Cl)cc2)CC1)c1ccccc1` (configuration not stated) showed an IC50 in assay [1] of 5.5 µM. Also, the EC50 in assay [2] was determined as 9.8 µM.

In the case of `OC1(c2ccc(Cl)cc2)CCN(CCCC(c2ccccc2)c2ccc(Cl)cc2)CC1` (configuration not stated), the IC50 in assay [1] is 17 µM. The same measure, in the same setting: under `O=C(CCCN1CCC(O)(c2ccc(Cl)cc2)CC1)c1ccccc1` stands above 100 µM. Take `N#CC(CCCN1CCC(C(=O)O)CC1)(c1ccccc1)c1ccccc1`: the IC50 in assay [1] was above 100 µM. The compound also gave an EC50 in assay [2] above 100 µM. In assay [1], `N#CC(CCCN1CCC(O)CC1)(c1ccccc1)c1ccccc1` gave an IC50 above 100 µM. Moreover, in assay [2], the EC50 was above 100 µM. For `OC1(c2ccc(Cl)cc2)CCN(CCCC(c2ccccc2)c2ccccc2)CC1`, the concentration for half-maximal inhibition (IC50) in assay [1] came to 6.5 µM. The same compound returned an EC50 in assay [2] of 4.2 µM. The compound `N#CC(CCCN1CCC(c2ccc(Cl)cc2)CC1)(c1ccccc1)c1ccccc1` showed an EC50 in assay [2] of 13.8 µM. The compound `N#CC1(c2ccccc2)CCN(CCCC(C#N)(c2ccccc2)c2ccccc2)CC1` yielded a half-inhibitory concentration (IC50) in assay [1] above 100 µM. This compound also registered an EC50 in assay [2] above 100 µM.

In turn, `N#CC(CCCN1CCC(O)(c2ccc(Br)cc2)CC1)(c1ccccc1)c1ccccc1` gave an IC50 in assay [1] of 19.5 µM.

With `OC1(c2ccc(Cl)cc2)CCN(CCCCc2ccccc2)CC1`, the IC50 in assay [1] came out at 14.8 µM. Take `COc1ccc(C(CCCN2CCC(O)(c3ccc(Cl)cc3)CC2)c2ccccc2)cc1` (configuration not stated): the IC50 in assay [1] stood at 15.5 µM. The compound `N#CC(CCCN1CCC(O)(c2ccc(Cl)cc2)CC1)(c1ccccc1)c1ccccc1` [BERLEX COMPOUND] had an IC50 in assay [1] of 9.3 µM. In assay [2], this compound had an EC50 of 3.2 µM. `OC1(c2ccc(Cl)cc2)CCN(CCCOc2ccccc2)CC1` yielded an IC50 in assay [1] of 61.7 µM.

For the compound `OC1(c2ccc(Cl)cc2)CCN(CCCC(c2ccccc2)c2ccc(Cl)c(Cl)c2)CC1` (configuration not stated), the half-inhibitory concentration (IC50) in assay [1] was 15.8 µM. Compound `Cc1ccc(C(CCCN2CCC(O)(c3ccc(Cl)cc3)CC2)c2ccccc2)cc1` (configuration not stated) returned an IC50 in assay [1] of 30.9 µM. Besides, the EC50 in assay [2] amounted to 11.5 µM.

With `N#CC(CCCN1CCC(=C(c2ccccc2)c2ccccc2)CC1)(c1ccccc1)c1ccccc1`, the IC50 in assay [1] was above 100 µM. Further, in assay [2], the EC50 is above 100 µM. For the compound `Cc1cccc(C(CCCN2CCC(O)(c3ccc(Cl)cc3)CC2)c2ccccc2)c1` (configuration not stated), the IC50 in assay [1] was determined as 11.5 µM.

Consider `CC1(O)CCN(CCCC(C#N)(c2ccccc2)c2ccccc2)CC1`, for which the IC50 in assay [1] was above 100 µM. Besides, the EC50 in assay [2] is above 100 µM.

For `N#CC(CCCN1CCN(c2ccc(Cl)cc2)CC1)(c1ccccc1)c1ccccc1`, the IC50 in assay [1] is above 100 µM. In assay [2], this compound gave a concentration for a half-maximal effect (EC50) above 100 µM.

In assay [1], `N#CC(CCCN1CCC(O)(Cc2ccccc2)CC1)(c1ccccc1)c1ccccc1` gave an IC50 of 63.1 µM. In assay [1], `N#CC(CCCN1CCC(O)(c2ccccc2)CC1)(c1ccccc1)c1ccccc1` came in with an IC50 of 35.5 µM. The compound further gave an EC50 in assay [2] of 28.2 µM.
